Reference: ChEMBL document CHEMBL4346684, “Synthesis and structure-bactericidal activity relationships of non-ketolides: 9-Oxime clarithromycin 11,12-cyclic carbonate featured with three-to eight-atom-length spacers at 3-OH” (Eur J Med Chem, 2019)
≈ marks a conversion by molar mass, not a printed value. Calls of active or inactive are those of the source. No cut-off for these calls is given here.

Columns and labels:
Staphylococcus aureus [1] = assay: Antimicrobial activity against inducibly erythromycin resistant Staphylococcus aureus PU64 expressing i-ermA incubated in CAMHB medium for 20 hrs by two-fold microbroth dilution method; assay type: functional; conditions: PU64, 20 h
Outline: (§1)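 Purified fresh Staphylococcus isolate at about 5×10^5 CFU/ml final in CAMHB, 35 °C for 20 h. […] Each run included ATCC strains and reference antibiotics as QC, plus an antibiotic-free growth control.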

Streptococcus pneumoniae [2] = assay: Ratio of MBC to MIC for erythromycin-susceptible Streptococcus pneumoniae ATCC 49619; assay type: functional
Streptococcus pyogenes [3] = assay: Bactericidal activity against inducibly erythromycin resistant Streptococcus pyogenes 01-968 expressing i-ermA at 1XMIC incubated for 24 hrs by broth dilution method; assay type: functional, organism-based
Outline: (§2)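 Samples were taken at 1, 2, 4, 6, 8, 12 and 24 h, diluted and subcultured at 35 °C for 20–24 h. Colonies were counted and log CFU plotted against time; detection limit 300 CFU/mL.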

Moraxella catarrhalis [4] = assay: Ratio of MBC to MIC for erythromycin-susceptible Moraxella catarrhalis 13L332; assay type: functional
Streptococcus pneumoniae [5] = assay: Antimicrobial activity against mef-encoded erythromycin resistant Streptococcus pneumoniae PU09 incubated in CAMHB medium for 20 to 24 hrs by two-fold microbroth dilution method; assay type: functional
Staphylococcus aureus [6] = assay: Antimicrobial activity against constitutively erythromycin resistant Staphylococcus aureus PU20 expressing c-ermC incubated in CAMHB medium for 20 hrs by two-fold microbroth dilution method; assay type: functional; conditions: PU20, 20 h; outline: as §1
Streptococcus pyogenes [7] = assay: Antimicrobial activity against inducibly erythromycin resistant Streptococcus pyogenes 01-968 expressing i-ermA incubated in CAMHB medium for 20 to 24 hrs by two-fold microbroth dilution method; assay type: functional
Streptococcus pyogenes [8] = assay: Antimicrobial activity against constitutively erythromycin resistant Streptococcus pyogenes A2 expressing c-erm incubated in CAMHB medium for 20 to 24 hrs by two-fold microbroth dilution method; assay type: functional
Outline: (§3)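 Purified fresh Streptococcus isolate at about 5×10^5 CFU/ml final in CAMHB with 5% horse serum, 35 °C for 20–24 h. […] Each run included ATCC strains and reference antibiotics as QC, plus an antibiotic-free growth control.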

Staphylococcus aureus [9] = assay: Antimicrobial activity against erythromycin-susceptible Staphylococcus aureus ATCC 29213 incubated in CAMHB medium for 20 hrs by two-fold microbroth dilution method; assay type: functional; conditions: ATCC 29213, 20 h
Outline: (§4)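 Clinical isolates and ATCC strains, purified by plate activation and used fresh; inoculum about 5×10^5 CFU/ml final. Grown in CAMHB at 35 °C for 20 h.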

Moraxella catarrhalis [10] = assay: Antimicrobial activity against erythromycin-susceptible Moraxella catarrhalis 13L332 incubated in CAMHB medium for 20 hrs by two-fold microbroth dilution method; assay type: functional; conditions: 13L332, 20 h; outline: as §4
Staphylococcus aureus [11] = assay: Ratio of MBC to MIC for inducibly erythromycin-resistant and methicillin resistant Staphylococcus aureus PU32 expressing i-ermA; assay type: functional
Streptococcus pneumoniae [12] = assay: Bactericidal activity against mef-encoded erythromycin resistant Streptococcus pneumoniae PU09 at 1 to 16xMIC incubated for 1 to 24 hrs by broth dilution method; assay type: functional, organism-based; outline: as §2
Streptococcus pneumoniae [13] = assay: Bactericidal activity against erythromycin-susceptible Streptococcus pneumoniae ATCC 49619 assessed as log reduction in bacterial CFU at 1 to 16XMIC incubated for 1 to 24 hrs by broth dilution method; assay type: functional
Outline: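 Samples taken at 1, 2, 4, 6, 8, 12, 24 h, diluted and plated, colonies counted after 20-24 h at 35 °C; log CFU plotted against time. Detection limit 300 CFU/mL.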

Streptococcus pyogenes [14] = assay: Bactericidal activity against inducibly erythromycin resistant Streptococcus pyogenes 01-968 expressing i-ermA at 1XMIC incubated for 12 hrs by broth dilution method; assay type: functional, organism-based; outline: as §2
Streptococcus pneumoniae [15] = assay: Bactericidal activity against mef-encoded erythromycin resistant Streptococcus pneumoniae PU09 assessed as reduction in colony formation incubated in CAMHB medium for 20 to 24 hrs followed by 24 hrs subculturing in the medium without test compound; assay type: functional
Streptococcus pneumoniae [16] = assay: Bactericidal activity against erythromycin-susceptible Streptococcus pneumoniae ATCC 49619 assessed as reduction in colony formation incubated in CAMHB medium for 20 to 24 hrs followed by 24 hrs subculturing in the medium without test compound; assay type: functional
Streptococcus pneumoniae [17] = assay: Ratio of MBC to MIC for mef-encoded erythromycin resistant Streptococcus pneumoniae PU09; assay type: functional
Staphylococcus aureus [18] = assay: Antimicrobial activity against constitutively erythromycin resistant and methicillin resistant Staphylococcus aureus PU20 expressing c-ermC incubated in CAMHB medium for 20 hrs by two-fold microbroth dilution method; assay type: functional; conditions: PU20, 20 h
Outline: (§5)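 Purified fresh Staphylococcus isolate at about 5×10^5 CFU/ml final in CAMHB, 35 °C for 20 h. Each run included ATCC strains and reference antibiotics as QC, plus an antibiotic-free growth control.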

[19] = tested on: Staphylococcus epidermidis; assay: Antimicrobial activity against Staphylococcus epidermidis E1 incubated in CAMHB medium for 20 hrs by two-fold microbroth dilution method; assay type: functional; conditions: E1, 20 h; outline: as §4
Staphylococcus aureus [20] = assay: Antimicrobial activity against inducibly erythromycin-resistant Staphylococcus aureus PU32 expressing i-ermA incubated in CAMHB medium for 20 hrs by two-fold microbroth dilution method; assay type: functional; conditions: PU32, 20 h; outline: as §1
Staphylococcus aureus [21] = assay: Bactericidal activity against inducibly erythromycin-resistant and methicillin resistant Staphylococcus aureus PU32 expressing i-ermA assessed as reduction in colony formation incubated in CAMHB medium for 20 hrs followed by 24 hrs subculturing in the medium without test compound; assay type: functional
Streptococcus pyogenes [22] = assay: Bactericidal activity against inducibly erythromycin resistant Streptococcus pyogenes 01-968 expressing i-ermA assessed as reduction in colony formation incubated in CAMHB medium for 20 to 24 hrs followed by 24 hrs subculturing in the medium without test compound; assay type: functional
Staphylococcus aureus [23] = assay: Antimicrobial activity against inducibly erythromycin-resistant and methicillin resistant Staphylococcus aureus PU32 expressing i-ermA incubated in CAMHB medium for 20 hrs by two-fold microbroth dilution method; assay type: functional; conditions: PU32, 20 h; outline: as §5
Streptococcus pyogenes [24] = assay: Antimicrobial activity against erythromycin-susceptible Streptococcus pyogenes A3 incubated in CAMHB medium for 20 to 24 hrs by two-fold microbroth dilution method; assay type: functional
Moraxella catarrhalis [25] = assay: Bactericidal activity against erythromycin-susceptible Moraxella catarrhalis 13L332 assessed as reduction in colony formation incubated in CAMHB medium for 20 hrs followed by 24 hrs subculturing in the medium without test compound; assay type: functional
Streptococcus pneumoniae [26] = assay: Antimicrobial activity against constitutively erythromycin resistant Streptococcus pneumoniae PU27 expressing c-erm incubated in CAMHB medium for 20 to 24 hrs by two-fold microbroth dilution method; assay type: functional; outline: as §3
Streptococcus pyogenes [27] = assay: Ratio of MBC to MIC for inducibly erythromycin resistant Streptococcus pyogenes 01-968 expressing i-ermA; assay type: functional
Staphylococcus aureus [28] = assay: Bactericidal activity against constitutively erythromycin resistant and methicillin-resistant Staphylococcus aureus PU20 expressing c-ermC assessed as reduction in colony formation incubated in CAMHB medium for 20 hrs followed by 24 hrs subculturing in the medium without test compound; assay type: functional

CC[C@H]1OC(=O)[C@H](C)C(=O)[C@H](C)[C@@H](O[C@@H]2O[C@H](C)C[C@H](N(C)C)[C@H]2O)[C@](C)(OC)C[C@@H](C)C(=O)[C@H](C)[C@H]2N(CCCCn3cnc(-c4cccnc4)c3)C(=O)O[C@]12C [TELITHROMYCIN]
MIC (Staphylococcus aureus [1]): 0.125 µg/mL (≈ 0.154 µM)
Ratio (Streptococcus pneumoniae [2]): 1 - 4
Activity (Streptococcus pyogenes [3]): inactive
Ratio (Moraxella catarrhalis [4]): 4
MIC (Streptococcus pneumoniae [5]): 0.25 to 1 µg/mL (≈ 0.308 to 1.23 µM)
MIC (Staphylococcus aureus [6]): > 256 µg/mL
MIC (Streptococcus pyogenes [7]): 0.031 to 0.062 µg/mL (≈ 0.0382 to 0.0764 µM)
MIC (Streptococcus pyogenes [8]): 32 µg/mL (≈ 39.4 µM)
MIC (Staphylococcus aureus [9]): 0.125 µg/mL (≈ 0.154 µM)
MIC (Moraxella catarrhalis [10]): 0.125 µg/mL (≈ 0.154 µM)
Ratio (Staphylococcus aureus [11]): >=4 - 8
Activity (Streptococcus pneumoniae [12]): Active
Activity (Streptococcus pneumoniae [13]): 3 log10CFU
Activity (Streptococcus pyogenes [14]): Active
MBC (Streptococcus pneumoniae [15]): 1 to 4 µg/mL (≈ 1.23 to 4.93 µM)
MBC (Streptococcus pneumoniae [16]): 0.031 to 0.125 µg/mL (≈ 0.0382 to 0.154 µM)
Ratio (Streptococcus pneumoniae [17]): 4 - 8
MIC (Staphylococcus aureus [18]): > 256 µg/mL
MIC [19]: 0.125 µg/mL (≈ 0.154 µM)
MIC (Staphylococcus aureus [20]): 0.125 µg/mL (≈ 0.154 µM)
MBC (Staphylococcus aureus [21]): 1 to 2 µg/mL (≈ 1.23 to 2.46 µM)
MBC (Streptococcus pyogenes [22]): 0.13 to 0.5 µg/mL (≈ 0.16 to 0.616 µM)
MIC (Staphylococcus aureus [23]): 0.25 µg/mL (≈ 0.308 µM)
MIC (Streptococcus pyogenes [24]): ≤ 0.032 µg/mL
MBC (Moraxella catarrhalis [25]): 0.5 µg/mL (≈ 0.616 µM)
MIC (Streptococcus pneumoniae [26]): ≤ 0.032 µg/mL
Ratio (Streptococcus pyogenes [27]): 4 - 8
MBC (Staphylococcus aureus [28]): > 256 µg/mL
